Laboratory results from ChEMBL document CHEMBL2029214, “Radiosynthesis and evaluation of an (18)F-labeled positron emission tomography (PET) radioligand for brain histamine subtype-3 receptors based on a nonimidazole 2-aminoethylbenzofuran chemotype” (J Med Chem, 2012).

What was measured:
[1] = biological target: Alpha-1D adrenergic receptor (Homo sapiens, UniProt P25100); test: Binding affinity to human recombinant alpha1D adrenergic receptor
[2] = biological target: Muscarinic acetylcholine receptor M1 (Homo sapiens, UniProt P11229); test: Binding affinity to human recombinant M1 receptor
[3] = biological target: Muscarinic acetylcholine receptor M2 (Homo sapiens, UniProt P08172); test: Binding affinity to human recombinant M2 receptor
[4] = biological target: D(4) dopamine receptor (Homo sapiens, UniProt P21917); test: Binding affinity to human recombinant Dopamine D4 receptor
Chain of D(4) dopamine receptor (P21917 whole entry): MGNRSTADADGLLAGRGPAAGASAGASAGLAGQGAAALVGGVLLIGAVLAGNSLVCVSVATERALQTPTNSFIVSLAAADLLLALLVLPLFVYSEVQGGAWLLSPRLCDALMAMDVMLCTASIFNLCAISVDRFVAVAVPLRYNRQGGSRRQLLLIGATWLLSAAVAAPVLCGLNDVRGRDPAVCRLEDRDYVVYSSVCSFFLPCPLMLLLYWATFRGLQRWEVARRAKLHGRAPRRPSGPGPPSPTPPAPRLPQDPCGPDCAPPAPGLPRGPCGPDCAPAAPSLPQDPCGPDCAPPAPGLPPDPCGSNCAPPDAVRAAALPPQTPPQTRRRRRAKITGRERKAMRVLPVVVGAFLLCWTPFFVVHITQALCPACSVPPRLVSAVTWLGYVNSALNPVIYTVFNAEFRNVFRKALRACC

[5] = biological target: Alpha-1B adrenergic receptor (Homo sapiens, UniProt P35368); test: Binding affinity to human recombinant alpha1B adrenergic receptor
Chain of Alpha-1B adrenergic receptor (P35368 whole entry): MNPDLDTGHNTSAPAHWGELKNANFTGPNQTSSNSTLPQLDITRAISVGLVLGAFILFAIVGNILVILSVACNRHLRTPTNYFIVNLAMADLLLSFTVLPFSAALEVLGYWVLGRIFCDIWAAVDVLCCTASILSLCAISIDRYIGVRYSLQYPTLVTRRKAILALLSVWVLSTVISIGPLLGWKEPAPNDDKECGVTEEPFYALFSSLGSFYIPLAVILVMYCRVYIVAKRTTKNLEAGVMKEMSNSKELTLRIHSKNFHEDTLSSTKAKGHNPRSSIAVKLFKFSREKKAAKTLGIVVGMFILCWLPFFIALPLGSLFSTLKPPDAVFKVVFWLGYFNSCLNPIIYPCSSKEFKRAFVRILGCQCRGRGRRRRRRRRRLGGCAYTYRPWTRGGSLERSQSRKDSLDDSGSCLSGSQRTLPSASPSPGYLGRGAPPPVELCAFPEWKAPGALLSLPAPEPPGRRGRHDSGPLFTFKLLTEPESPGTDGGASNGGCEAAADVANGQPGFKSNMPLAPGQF

[6] = biological target: D(3) dopamine receptor (Homo sapiens, UniProt P35462); test: Binding affinity to human recombinant Dopamine D3 receptor
[7] = biological target: Histamine H4 receptor (Homo sapiens, UniProt Q9H3N8); test: Binding affinity to human recombinant H4 receptor
[8] = biological target: Muscarinic acetylcholine receptor M3 (Homo sapiens, UniProt P20309); test: Binding affinity to human recombinant M3 receptor
Chain of Muscarinic acetylcholine receptor M3 (P20309 whole entry): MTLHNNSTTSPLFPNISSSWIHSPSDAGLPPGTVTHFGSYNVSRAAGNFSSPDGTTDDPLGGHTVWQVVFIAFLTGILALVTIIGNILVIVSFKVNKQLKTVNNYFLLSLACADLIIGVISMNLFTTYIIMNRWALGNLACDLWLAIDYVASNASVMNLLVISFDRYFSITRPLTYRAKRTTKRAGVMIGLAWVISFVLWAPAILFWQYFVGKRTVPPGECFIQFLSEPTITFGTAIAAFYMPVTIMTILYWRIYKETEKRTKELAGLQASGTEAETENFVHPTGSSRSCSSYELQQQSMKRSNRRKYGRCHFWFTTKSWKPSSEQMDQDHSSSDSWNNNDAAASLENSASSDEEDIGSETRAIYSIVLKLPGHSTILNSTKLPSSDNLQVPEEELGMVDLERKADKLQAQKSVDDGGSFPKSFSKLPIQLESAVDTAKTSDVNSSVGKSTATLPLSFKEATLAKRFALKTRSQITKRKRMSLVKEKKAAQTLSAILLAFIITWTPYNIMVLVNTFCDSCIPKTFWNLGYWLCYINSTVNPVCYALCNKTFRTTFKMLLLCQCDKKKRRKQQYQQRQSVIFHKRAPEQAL

[9] = biological target: Sodium-dependent serotonin transporter (Homo sapiens, UniProt P31645); test: Binding affinity to human recombinant SERT
[10] = biological target: 5-hydroxytryptamine receptor 2B (Homo sapiens, UniProt P41595); test: Binding affinity to human recombinant 5HT2B receptor
[11] = biological target: 5-hydroxytryptamine receptor 1A (Homo sapiens, UniProt P08908); test: Binding affinity to human recombinant 5HT1A receptor
[12] = biological target: 5-hydroxytryptamine receptor 7 (Homo sapiens, UniProt P34969); test: Binding affinity to human recombinant 5HT7 receptor
Chain of 5-hydroxytryptamine receptor 7 (P34969 whole entry): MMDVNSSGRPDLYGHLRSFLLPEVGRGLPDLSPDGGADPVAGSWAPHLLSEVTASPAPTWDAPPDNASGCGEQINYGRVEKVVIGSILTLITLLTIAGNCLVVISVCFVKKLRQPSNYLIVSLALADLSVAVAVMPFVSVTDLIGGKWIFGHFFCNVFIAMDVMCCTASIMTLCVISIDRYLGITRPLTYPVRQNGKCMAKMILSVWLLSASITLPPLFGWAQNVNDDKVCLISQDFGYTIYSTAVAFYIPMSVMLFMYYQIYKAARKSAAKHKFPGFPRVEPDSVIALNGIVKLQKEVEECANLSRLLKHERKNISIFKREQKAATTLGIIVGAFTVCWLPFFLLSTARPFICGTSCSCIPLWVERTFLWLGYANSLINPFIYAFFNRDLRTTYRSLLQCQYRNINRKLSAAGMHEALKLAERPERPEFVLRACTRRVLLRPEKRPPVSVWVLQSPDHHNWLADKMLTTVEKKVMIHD

[13] = biological target: Alpha-2B adrenergic receptor (Homo sapiens, UniProt P18089); test: Binding affinity to human recombinant alpha2B adrenergic receptor
[14] = biological target: Sodium-dependent dopamine transporter (Homo sapiens, UniProt Q01959); test: Binding affinity to human recombinant DAT
Chain of Sodium-dependent dopamine transporter (Q01959 whole entry): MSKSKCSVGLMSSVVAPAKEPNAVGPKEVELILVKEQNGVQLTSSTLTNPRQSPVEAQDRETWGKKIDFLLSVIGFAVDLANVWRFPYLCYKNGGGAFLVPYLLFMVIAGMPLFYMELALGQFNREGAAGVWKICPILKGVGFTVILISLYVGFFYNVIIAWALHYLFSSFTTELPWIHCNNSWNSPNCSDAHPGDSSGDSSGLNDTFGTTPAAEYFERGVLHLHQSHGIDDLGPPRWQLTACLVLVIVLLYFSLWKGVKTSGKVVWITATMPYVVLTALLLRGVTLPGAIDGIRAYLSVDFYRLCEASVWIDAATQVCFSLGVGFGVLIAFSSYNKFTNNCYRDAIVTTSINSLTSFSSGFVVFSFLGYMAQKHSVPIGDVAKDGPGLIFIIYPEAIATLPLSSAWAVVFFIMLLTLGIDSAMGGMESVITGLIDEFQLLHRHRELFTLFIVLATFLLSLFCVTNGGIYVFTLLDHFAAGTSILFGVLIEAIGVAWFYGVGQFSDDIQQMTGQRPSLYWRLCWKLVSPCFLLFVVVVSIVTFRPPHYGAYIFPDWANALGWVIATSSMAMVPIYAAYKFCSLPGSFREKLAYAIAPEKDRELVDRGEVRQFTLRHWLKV

[15] = biological target: Beta-3 adrenergic receptor (Homo sapiens, UniProt P13945); test: Binding affinity to human recombinant beta3 adrenergic receptor
Chain of Beta-3 adrenergic receptor (P13945 whole entry): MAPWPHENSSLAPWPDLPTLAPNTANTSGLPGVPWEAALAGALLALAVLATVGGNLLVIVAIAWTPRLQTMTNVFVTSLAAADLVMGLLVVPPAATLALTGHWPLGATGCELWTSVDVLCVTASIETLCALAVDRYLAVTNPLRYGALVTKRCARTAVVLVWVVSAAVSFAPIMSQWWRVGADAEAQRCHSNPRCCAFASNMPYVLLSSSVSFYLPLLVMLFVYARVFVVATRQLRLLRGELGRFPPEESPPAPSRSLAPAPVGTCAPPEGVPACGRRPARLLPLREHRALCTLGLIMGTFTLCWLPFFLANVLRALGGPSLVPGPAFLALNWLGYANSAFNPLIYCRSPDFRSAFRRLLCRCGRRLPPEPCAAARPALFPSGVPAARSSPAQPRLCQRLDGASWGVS

[16] = biological target: 5-hydroxytryptamine receptor 1E (Homo sapiens, UniProt P28566); test: Binding affinity to human recombinant 5HT1E receptor
[17] = biological target: 5-hydroxytryptamine receptor 3A (Homo sapiens, UniProt P46098); test: Binding affinity to human recombinant 5HT3 receptor
[18] = biological target: 5-hydroxytryptamine receptor 6 (Homo sapiens, UniProt P50406); test: Binding affinity to human recombinant 5HT6 receptor
[19] = biological target: Sigma non-opioid intracellular receptor 1 (Homo sapiens, UniProt Q99720); test: Binding affinity to human recombinant sigma1 receptor
[20] = biological target: 5-hydroxytryptamine receptor 2A (Homo sapiens, UniProt P28223); test: Binding affinity to human recombinant 5HT2A receptor
Method in brief: (§1)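 Ki values were taken from in vitro competitive binding assays against each human recombinant receptor.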

[21] = biological target: Alpha-2A adrenergic receptor (Homo sapiens, UniProt P08913); test: Binding affinity to human recombinant alpha2A adrenergic receptor
[22] = biological target: Histamine H1 receptor (Homo sapiens, UniProt P35367); test: Binding affinity to human recombinant H1 receptor
[23] = biological target: 5-hydroxytryptamine receptor 2C (Homo sapiens, UniProt P28335); test: Binding affinity to human recombinant 5HT2C receptor
[24] = biological target: D(2) dopamine receptor (Homo sapiens, UniProt P14416); test: Binding affinity to human recombinant Dopamine D2 receptor
Chain of D(2) dopamine receptor (P14416 whole entry): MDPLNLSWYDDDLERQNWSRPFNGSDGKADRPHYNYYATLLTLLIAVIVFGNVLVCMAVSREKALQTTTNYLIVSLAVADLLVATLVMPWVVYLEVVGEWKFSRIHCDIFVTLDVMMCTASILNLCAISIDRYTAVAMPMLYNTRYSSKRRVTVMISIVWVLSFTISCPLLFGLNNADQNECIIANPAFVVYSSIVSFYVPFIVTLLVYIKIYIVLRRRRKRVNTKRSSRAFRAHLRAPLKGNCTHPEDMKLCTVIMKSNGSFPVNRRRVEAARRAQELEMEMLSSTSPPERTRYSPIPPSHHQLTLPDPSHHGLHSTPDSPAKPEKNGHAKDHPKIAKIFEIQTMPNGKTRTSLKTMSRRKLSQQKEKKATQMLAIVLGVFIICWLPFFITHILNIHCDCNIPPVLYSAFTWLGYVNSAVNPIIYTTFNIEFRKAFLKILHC

[25] = biological target: Muscarinic acetylcholine receptor M5 (Homo sapiens, UniProt P08912); test: Binding affinity to human recombinant M5 receptor; method in brief: as §1
[26] = biological target: Beta-1 adrenergic receptor (Homo sapiens, UniProt P08588); test: Binding affinity to human recombinant beta1 adrenergic receptor
[27] = biological target: D(1A) dopamine receptor (Homo sapiens, UniProt P21728); test: Binding affinity to human recombinant Dopamine D1 receptor
[28] = biological target: 5-hydroxytryptamine receptor 1B (Homo sapiens, UniProt P28222); test: Binding affinity to human recombinant 5HT1B receptor
[29] = biological target: Histamine H2 receptor (Homo sapiens, UniProt P25021); test: Binding affinity to human recombinant H2 receptor
[30] = biological target: Sodium-dependent noradrenaline transporter (Homo sapiens, UniProt P23975); test: Binding affinity to human recombinant NET
[31] = biological target: Beta-2 adrenergic receptor (Homo sapiens, UniProt P07550); test: Binding affinity to human recombinant beta2 adrenergic receptor
[32] = biological target: 5-hydroxytryptamine receptor 1D (Homo sapiens, UniProt P28221); test: Binding affinity to human recombinant 5HT1D receptor; method in brief: as §1
Chain of 5-hydroxytryptamine receptor 1D (P28221 whole entry): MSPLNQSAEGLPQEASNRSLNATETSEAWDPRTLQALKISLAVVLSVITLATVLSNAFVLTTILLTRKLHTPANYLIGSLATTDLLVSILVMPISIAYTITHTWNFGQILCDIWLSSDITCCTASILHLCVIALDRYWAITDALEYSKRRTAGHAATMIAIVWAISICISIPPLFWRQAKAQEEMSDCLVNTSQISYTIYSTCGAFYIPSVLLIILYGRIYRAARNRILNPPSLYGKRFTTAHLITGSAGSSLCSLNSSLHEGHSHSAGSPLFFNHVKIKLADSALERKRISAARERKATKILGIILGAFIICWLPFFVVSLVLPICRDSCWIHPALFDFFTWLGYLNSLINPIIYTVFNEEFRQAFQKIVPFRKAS

[33] = biological target: D(1B) dopamine receptor (Homo sapiens, UniProt P21918); test: Binding affinity to human recombinant Dopamine D5 receptor
[34] = biological target: Muscarinic acetylcholine receptor M4 (Homo sapiens, UniProt P08173); test: Binding affinity to human recombinant M4 receptor
[35] = biological target: Histamine H3 receptor (Homo sapiens, UniProt Q9Y5N1); test: Binding affinity to human recombinant H3 receptor expressed in HEK293T cells; type: cell-based, HEK-293T
[36] = biological target: Alpha-2C adrenergic receptor (Homo sapiens, UniProt P18825); test: Binding affinity to human recombinant alpha2C adrenergic receptor
[37] = biological target: Alpha-1A adrenergic receptor (Homo sapiens, UniProt P35348); test: Binding affinity to human recombinant alpha1A adrenergic receptor
Chain of Alpha-1A adrenergic receptor (P35348 whole entry): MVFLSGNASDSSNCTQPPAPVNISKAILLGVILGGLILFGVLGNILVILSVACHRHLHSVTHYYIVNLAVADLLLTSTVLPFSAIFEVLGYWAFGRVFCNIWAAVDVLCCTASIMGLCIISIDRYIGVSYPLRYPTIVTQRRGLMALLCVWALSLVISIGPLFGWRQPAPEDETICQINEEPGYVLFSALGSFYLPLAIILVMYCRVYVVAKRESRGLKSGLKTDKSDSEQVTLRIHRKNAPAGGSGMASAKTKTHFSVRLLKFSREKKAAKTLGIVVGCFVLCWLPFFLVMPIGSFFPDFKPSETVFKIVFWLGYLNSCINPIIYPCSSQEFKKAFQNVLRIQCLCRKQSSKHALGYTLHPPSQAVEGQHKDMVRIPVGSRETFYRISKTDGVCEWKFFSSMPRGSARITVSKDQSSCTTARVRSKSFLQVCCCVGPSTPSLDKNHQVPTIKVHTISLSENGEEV

[38] = biological target: Histamine receptor H3 (Macaca mulatta) (UniProt Q865E1); test: Induction of histamine H3 receptor-mediated drug uptake in rhesus monkey brain by PET imaging
Method in brief: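 Male rhesus monkeys (7.3 ± 0.8 kg; n = 4 baseline), ketamine 10 mg/kg i.m. then 1.5% isoflurane in O2. […] [18F]ligand given i.v. Focus 220 microPET, 180 min (one scan 120 min), 45 frames 30 s–5 min, scatter/attenuation corrected, decay-corrected; template-normalized regions; uptake as SUV.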

Chain of Alpha-1D adrenergic receptor (P25100 whole entry): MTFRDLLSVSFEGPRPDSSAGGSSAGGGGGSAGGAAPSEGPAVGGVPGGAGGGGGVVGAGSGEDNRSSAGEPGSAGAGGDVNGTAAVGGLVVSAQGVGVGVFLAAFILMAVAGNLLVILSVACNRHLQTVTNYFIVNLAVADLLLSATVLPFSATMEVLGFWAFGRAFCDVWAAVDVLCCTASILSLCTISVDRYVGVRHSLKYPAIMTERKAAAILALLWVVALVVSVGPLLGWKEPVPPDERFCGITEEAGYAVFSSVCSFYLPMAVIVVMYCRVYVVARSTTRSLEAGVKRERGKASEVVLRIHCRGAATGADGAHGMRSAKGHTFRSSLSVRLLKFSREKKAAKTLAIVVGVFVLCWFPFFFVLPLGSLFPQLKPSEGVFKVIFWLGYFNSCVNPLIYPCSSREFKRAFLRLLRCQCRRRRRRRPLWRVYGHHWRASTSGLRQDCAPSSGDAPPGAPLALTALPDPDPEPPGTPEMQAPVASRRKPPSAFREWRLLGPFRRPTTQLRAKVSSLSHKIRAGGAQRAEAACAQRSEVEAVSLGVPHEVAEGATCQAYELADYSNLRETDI

SMILES	Ki [1] [µM]	Ki [2] [nM]	Ki [3] [nM]	Ki [4] [µM]	Ki [5] [µM]	Ki [6] [µM]	Ki [7] [µM]	Ki [8] [nM]	Ki [9] [µM]	Ki [10] [µM]	Ki [11] [nM]	Ki [12] [µM]	Ki [13] [µM]	Ki [14] [nM]	Ki [15] [µM]	Ki [16] [µM]	Ki [17] [µM]	Ki [18] [µM]	Ki [19] [µM]	Ki [20] [nM]	other results
C[C@@H]1CCCN1CCc1cc2cc(C(=O)c3ccc([N+](=O)[O-])cc3)ccc2o1	> 10	931	681	> 10	> 10	> 10	> 10	512	> 10	> 10	> 10000	> 10	> 10	137	> 10	> 10	> 10	> 10	> 10	1360	Ki [21]: > 10 µM; Ki [22]: 7.05 µM; Ki [23]: > 10 µM; Ki [24]: > 10 µM; Ki [25]: 336 nM; Ki [26]: > 10 µM; Ki [27]: > 10 µM; Ki [28]: > 10 µM; Ki [29]: 923 nM; Ki [30]: > 10 µM; Ki [31]: > 10 µM; Ki [32]: 5.24 µM; Ki [33]: > 10 µM; Ki [34]: 415 nM; Ki [35]: 0.4 nM; Ki [36]: > 10 µM; Ki [37]: > 10 µM
CNC(=O)c1ccc(Oc2ccc3c(c2)CCN(C2CCC2)CC3)nc1																					Activity [38]: > 90%
C[C@@H]1CCCN1CCc1cc2cc(C(=O)c3ccc(F)cc3)ccc2o1	> 10	3270	462	> 10	> 10	> 10	> 10	204	> 10	3.15	432	> 10	> 10	> 10000	> 10	> 10	> 10	> 10	> 10	2720	Ki [21]: > 10 µM; Ki [22]: 5.44 µM; Ki [23]: > 10 µM; Ki [24]: > 10 µM; Ki [25]: 437 nM; Ki [26]: > 10 µM; Ki [27]: > 10 µM; Ki [28]: > 10 µM; Ki [29]: 1710 nM; Ki [30]: > 10 µM; Ki [31]: > 10 µM; Ki [32]: 6.38 µM; Ki [33]: > 10 µM; Ki [34]: 351 nM; Ki [36]: > 10 µM; Ki [37]: > 10 µM
COc1ccc2c(c1)C(=O)O[C@]21CC[C@H](C(=O)N(C)CCN2CCCCC2)CC1																					Activity [38]: 83%
